Data set [1] relates to NCI-H23. Nature of the data set: Cytotoxicity against human NCI-H23 cells after 72 hrs by CellTiter 96 AQueous one solution cell proliferation assay. It counts as functional, cell-based. The following applies: NCI-H23, 72 h. A digest of the protocol: (§1)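 Cells in RPMI1640 with 10% FBS; H23 plated at 5000, H727, RPMI8226 and the Cfz-resistant subline at 10 000 cells/well. Resistant subline adapted to stepwise Cfz up to 80 nM over ~6 months, kept in 80 nM, then Cfz-free ~1 week before testing.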

Data set [2] concerns NCI-H727. The data set can be described thus: Cytotoxicity against human NCI-H727 cells after 72 hrs by CellTiter 96 AQueous one solution cell proliferation assay. It counts as functional, cell-based. The following applies: NCI-H727, 72 h. A digest of the protocol: as §1
The nature of data set [3]: Selectivity ratio of IC50 for human NCI-H727 cells to IC50 for human NCI-H23 cells. It counts as functional.
Data set [4] concerns NCI-H727. The data set can be described thus: Potency index, ratio of carfilzomib IC50 to test compound IC50 for human NCI-H727 cells. Type of data set: functional.
Data set [5] addresses T1, Proteasome subunit beta type-9 (Homo sapiens, UniProt P28065).
T1 sequence (P28065 whole entry): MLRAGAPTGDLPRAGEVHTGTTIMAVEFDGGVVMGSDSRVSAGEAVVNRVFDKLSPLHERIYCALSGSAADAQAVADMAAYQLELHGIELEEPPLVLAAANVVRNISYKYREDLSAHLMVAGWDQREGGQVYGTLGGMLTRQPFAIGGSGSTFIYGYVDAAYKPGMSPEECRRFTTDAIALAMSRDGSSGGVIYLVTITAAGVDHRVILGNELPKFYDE
The data set can be described thus: Inhibition of purified human 20S immunoproteasome beta1 subunit using Ac-Pro-Ala-Leu-AMC as substrate pretreated for 1 hr followed by substrate addition and measured at 1 min interval by fluorescence assay.

Data set [6] can be described thus: Cytotoxicity against human RPMI8226/Cfzr cells after 72 hrs by CellTiter 96 AQueous one solution cell proliferation assay. It counts as functional, cell-based. Particulars: RPMI-8226, 72 h. The procedure, abridged: as §1
Data set [7] in a line: Potency index, ratio of carfilzomib IC50 to test compound IC50 for human RPMI8226/Cfzr cells. Type of data set: functional.
The target of data set [8] is T2, Proteasome Macropain subunit MB1 (Homo sapiens, UniProt P28074).
T2 sequence (P28074 whole entry): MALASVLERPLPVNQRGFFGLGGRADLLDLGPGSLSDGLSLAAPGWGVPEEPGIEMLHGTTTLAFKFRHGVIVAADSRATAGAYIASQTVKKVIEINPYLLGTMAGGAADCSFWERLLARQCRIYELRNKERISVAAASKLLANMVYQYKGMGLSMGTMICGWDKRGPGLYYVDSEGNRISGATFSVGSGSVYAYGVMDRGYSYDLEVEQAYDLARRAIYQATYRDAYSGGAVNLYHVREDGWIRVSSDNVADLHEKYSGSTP
Nature of the data set: Inhibition of 20S proteasome beta5 subunit in human RPMI8226 cell lysate using Suc-LLVY-AMC as substrate pretreated for 1 hr followed by substrate addition and measured at 1 min interval by fluorescence assay. It counts as subcellular.

Data set [9] in a line: Stability in Sprague-Dawley rat liver homogenate at 1 uM measured up to 20 mins by LC-MS/MS analysis.
Data set [10] concerns the target ATP-dependent translocase ABCB1 (Homo sapiens, UniProt P08183). The data set can be described thus: Inhibition of P-gp in human RPMI8226/Cfzr cells assessed as potentiation of carfilzomib-induced cytotoxicity at 7.5 uM measured after 72 hrs by CellTiter 96 AQueous one solution cell proliferation assay. It counts as cell-based.
The test system of data set [11] is RPMI-8226. The data set can be described thus: Cytotoxicity against human RPMI8226 cells after 72 hrs by CellTiter 96 AQueous one solution cell proliferation assay. The following applies: RPMI-8226, 72 h. It counts as functional, cell-based. A digest of the protocol:
as §1

A short description of data set [12]: Selectivity ratio of IC50 for human RPMI8226/Cfzr cells to IC50 for human RPMI8226 cells. Type of data set: functional.
The species named for data set [13] is Homo sapiens. The data set can be described thus: Cytotoxicity against human multiple myeloma cells at 10 uM after 48 hrs by CellTiter Glo luminescent cell viability assay. Background: Cellular ATP, detected with luciferase, serves as a proxy for viable cell number.
For data set [14], the species on record is Homo sapiens. The data set can be described thus: Cytotoxicity against human Btz-resistant multiple myeloma cells at 10 uM after 48 hrs by CellTiter Glo luminescent cell viability assay.
A short description of data set [15]: Half life in patient with relapsed and refractory multiple myeloma. It counts as ADME. Particulars: human, in vivo.

Molecules are shown by their SMILES. The source made the active and inactive calls. Residues, ends and D or L forms follow the SMILES beside them. *: point of attachment. Cbz = O=C(OCc1ccccc1)*; Boc = CC(C)(C)OC(=O)*; OBn = c1ccc(CO*)cc1; OtBu = CC(C)(C)O*

Chain of ATP-dependent translocase ABCB1 (P08183 whole entry): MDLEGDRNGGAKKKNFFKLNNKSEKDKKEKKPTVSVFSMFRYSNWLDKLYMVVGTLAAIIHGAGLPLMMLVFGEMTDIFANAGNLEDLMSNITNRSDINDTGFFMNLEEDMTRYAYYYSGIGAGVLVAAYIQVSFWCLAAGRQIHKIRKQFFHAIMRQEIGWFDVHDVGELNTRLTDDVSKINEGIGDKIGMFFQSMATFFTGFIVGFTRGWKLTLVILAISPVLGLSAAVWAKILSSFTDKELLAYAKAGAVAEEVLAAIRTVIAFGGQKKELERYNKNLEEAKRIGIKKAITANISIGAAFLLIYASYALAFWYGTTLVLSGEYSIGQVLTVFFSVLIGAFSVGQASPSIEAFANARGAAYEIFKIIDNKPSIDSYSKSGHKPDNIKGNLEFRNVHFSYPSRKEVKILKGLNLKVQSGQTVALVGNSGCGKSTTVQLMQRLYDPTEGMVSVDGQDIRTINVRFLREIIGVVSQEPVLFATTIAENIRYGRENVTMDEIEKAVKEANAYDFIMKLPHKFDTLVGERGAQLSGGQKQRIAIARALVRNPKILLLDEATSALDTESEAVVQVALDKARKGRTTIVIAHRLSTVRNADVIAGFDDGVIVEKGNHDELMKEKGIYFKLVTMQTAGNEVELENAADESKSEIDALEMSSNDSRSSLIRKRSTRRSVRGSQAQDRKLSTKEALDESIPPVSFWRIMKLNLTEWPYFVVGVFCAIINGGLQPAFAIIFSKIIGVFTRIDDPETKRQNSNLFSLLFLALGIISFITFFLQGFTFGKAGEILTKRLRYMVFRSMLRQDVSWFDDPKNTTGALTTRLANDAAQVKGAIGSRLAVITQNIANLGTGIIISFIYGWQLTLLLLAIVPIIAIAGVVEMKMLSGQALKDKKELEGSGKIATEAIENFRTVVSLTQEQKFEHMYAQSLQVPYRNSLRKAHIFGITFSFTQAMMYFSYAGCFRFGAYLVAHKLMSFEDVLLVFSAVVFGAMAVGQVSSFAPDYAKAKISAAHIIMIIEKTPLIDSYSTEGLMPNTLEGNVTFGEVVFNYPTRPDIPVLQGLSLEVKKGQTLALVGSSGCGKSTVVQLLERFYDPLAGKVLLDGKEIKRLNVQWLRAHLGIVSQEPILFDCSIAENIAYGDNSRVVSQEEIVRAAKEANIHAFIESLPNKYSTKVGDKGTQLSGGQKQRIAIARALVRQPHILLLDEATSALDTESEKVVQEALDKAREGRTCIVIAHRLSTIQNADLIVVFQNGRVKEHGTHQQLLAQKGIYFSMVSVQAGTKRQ

One may read the IC50 as the concentration at which inhibition is half-maximal. As to `CC(=O)N[C@@H](CSC(=O)[C@]1([C@@H](O)C(C)C)NC(=O)[C@H](C)[C@@H]1O)C(=O)O` [LACTACYSTIN], the IC50 in data set [1] was 5230 nM; in [2], over 100000 nM. Besides, the “Ratio IC50” value in data set [3] is listed as over 19.

As for `CC(C)C[C@H](NC(=O)[C@H](CCc1ccccc1)NC(=O)CN1CCOCC1)C(=O)N[C@@H](Cc1ccccc1)C(=O)N[C@@H](CC(C)C)C(=O)[C@@]1(CO)CO1`, the “Ratio IC50” value is listed as 10 in data set [4] and 3 in data set [7]. The IC50 in data set [5] worked out at 743 nM; in data set [1], 29.4 nM; in data set [2], 61 nM; in data set [6] it was 106 nM; in data set [8] it was 2.1 nM. In addition, the Stability result in data set [9] was “Stable”.

On to `CC(C)C[C@H](NC(=O)[C@H](CCc1ccccc1)NC(=O)CN1CCOCC1)C(=O)N[C@@H](Cc1ccccc1)C(=O)N[C@@H](CC(C)C)C(=O)[C@@]1(CO[Si](c2ccccc2)(c2ccccc2)C(C)(C)C)CO1`, for which the IC50 in data set [1] is over 10000 nM; in data set [2], over 10000 nM; in data set [8], 112 nM.

Consider `CC(C)(C)OC(=O)N[C@@H](CC(=O)OCc1ccccc1)C(=O)N[C@@H](CCCCNC(=O)OCc1ccccc1)C(=O)OC(C)(C)C` [REVERSIN 121] (Boc-Asp(OBn)-Lys(Cbz)-OtBu), for which the “inhibition (INH)” value in data set [10] is “Active”.

For the compound `CCCCCCC(=O)N[C@@H](C)C(=O)N[C@@H](CC(C)C)C(=O)[C@@]1(CO[Si](C)(C)C(C)(C)C)CO1`, the IC50 in data set [5] was 140 nM; in data set [1], 3370 nM; in data set [2], 5210 nM; in data set [11], 2140 nM; in [6], 2140 to 3720 nM; in data set [8] it was over 10000 nM. The “Ratio IC50” value is given as 1.5 in data set [3] and 1.7 in data set [12]. The result in [13] and in [14] was Active.

On to `COC[C@]1(C(=O)[C@H](CC(C)C)NC(=O)[C@H](Cc2ccccc2)NC(=O)[C@H](CC(C)C)NC(=O)[C@H](CCc2ccccc2)NC(=O)CN2CCOCC2)CO1`, for which the IC50 in data set [8] was over 1000 nM.

In the case of `CC(C)C[C@H](NC(=O)[C@H](CCc1ccccc1)NC(=O)CN1CCOCC1)C(=O)N[C@@H](Cc1ccccc1)C(=O)N[C@@H](CC(C)C)C(=O)[C@@]1(COS(C)(=O)=O)CO1`, the IC50 in [1] is 311 nM; in [2] it was 834 nM; in [8] it was 8 nM.

Regarding `CC[C@H](C)[C@H](NC(=O)[C@H]([C@@H](C)CC)N(C)C(C)=O)C(=O)N[C@H](C(=O)N[C@@H](CC(C)C)C(=O)[C@@]1(C)CO1)[C@@H](C)O` [EPOXOMYCIN], the IC50 was 11 nM in [11] and 541 nM in data set [6]. In data set [12], the “Ratio IC50” value worked out at 49.2.

As to `CC(C)C[C@H](NC(=O)[C@H](Cc1ccccc1)NC(=O)c1cnccn1)B(O)O` [BORTEZOMIB], the values for the IC50 in data set [1] and in data set [2] were 10 nM and 25 nM, respectively. For the same compound, the “Ratio IC50” value in data set [3] was 2.5.

As for `COCCOCOC[C@]1(C(=O)[C@H](CC(C)C)NC(=O)[C@H](Cc2ccccc2)NC(=O)[C@H](CC(C)C)NC(=O)[C@H](CCc2ccccc2)NC(=O)CN2CCOCC2)CO1`, in data set [8], the IC50 was over 1000 nM.

In general, half-life refers to the time needed for the level to fall by half in the phase considered. A high value points to slow decline. Take `CC(C)C[C@H](NC(=O)[C@H](CCc1ccccc1)NC(=O)CN1CCOCC1)C(=O)N[C@@H](Cc1ccccc1)C(=O)N[C@@H](CC(C)C)C(=O)[C@@]1(C)CO1` [CARFILZOMIB]: the half-life in [15] was under 1 h. The IC50 is 18 to 18.3 nM in data set [1], 610 to 611 nM in data set [2], 7 nM in data set [11] and 269 to 270 nM in [6]. The Stability entry in data set [9] was “Stable”.

In the case of `CCCCCCC(=O)N[C@@H](C)C(=O)N[C@@H](CC(C)C)C(=O)[C@@]1(CO)CO1`, the IC50 was 36 nM in data set [5]; 580 nM in data set [1]; 690 nM in data set [2]; 310 nM in data set [6]; 1700 nM in data set [8].

With `COCOC[C@]1(C(=O)[C@H](CC(C)C)NC(=O)[C@H](Cc2ccccc2)NC(=O)[C@H](CC(C)C)NC(=O)[C@H](CCc2ccccc2)NC(=O)CN2CCOCC2)CO1`, the IC50 in data set [8] is over 1000 nM.

Take `CCCCCCC(=O)N[C@@H](CO)C(=O)N[C@@H](CC(C)C)C(=O)[C@@]1(COCOCCOC)CO1`: the IC50 in data set [1] amounted to 3400 nM; in data set [2] it was 4490 nM; in data set [11] it was 2080 nM; in data set [6], 3410 nM. The figures for the “Ratio IC50” value in data set [3] and in data set [12] were 1.3 and 1.6, respectively. For the same compound, the outcome in data set [13] and in [14] was Active.

`CC(C)C[C@@H](C=O)NC(=O)[C@H](CC(C)C)NC(=O)[C@H](CC(C)C)NC(=O)OCc1ccccc1` [MG-132] (Cbz-Leu-Leu-Leu-aldehyde): the IC50 came to 480 nM in data set [1] and 980 nM in data set [2]. In [3], the “Ratio IC50” value was 2.

Source of the values: ChEMBL document CHEMBL4393670 (J Med Chem, 2019).
